Data set [1] deals with T1, Sodium/glucose cotransporter 2 (Homo sapiens, UniProt P31639).
T1 sequence (P31639 whole entry): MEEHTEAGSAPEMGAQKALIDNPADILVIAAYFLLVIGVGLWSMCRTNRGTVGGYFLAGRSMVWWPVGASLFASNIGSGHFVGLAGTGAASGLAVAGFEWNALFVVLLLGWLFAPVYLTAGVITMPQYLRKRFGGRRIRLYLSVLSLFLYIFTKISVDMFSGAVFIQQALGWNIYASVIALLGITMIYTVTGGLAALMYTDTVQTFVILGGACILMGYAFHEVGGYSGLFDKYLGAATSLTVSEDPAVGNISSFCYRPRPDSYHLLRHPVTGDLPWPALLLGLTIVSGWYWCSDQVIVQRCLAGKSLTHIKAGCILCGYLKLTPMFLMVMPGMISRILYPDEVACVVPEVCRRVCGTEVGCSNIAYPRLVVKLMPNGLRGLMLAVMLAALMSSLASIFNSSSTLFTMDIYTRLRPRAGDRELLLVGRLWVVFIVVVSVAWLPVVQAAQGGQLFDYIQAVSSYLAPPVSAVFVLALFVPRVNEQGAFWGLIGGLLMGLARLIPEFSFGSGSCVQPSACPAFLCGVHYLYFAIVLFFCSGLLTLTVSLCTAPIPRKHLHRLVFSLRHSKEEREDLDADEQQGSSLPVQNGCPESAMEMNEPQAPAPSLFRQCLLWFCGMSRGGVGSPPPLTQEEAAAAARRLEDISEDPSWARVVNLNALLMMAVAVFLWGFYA
Description: Inhibition of human SGLT2 expressed in CHO cells assessed as [14C]-alpha-methyl-D-glucopyranoside uptake after 2 hrs by liquid scintillation counting. In kind it is cell-based. A digest of the protocol:
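Sodium-dependent glucose transport assay against hSGLT2. IC50 was fitted by nonlinear regression. Values are from single determinations.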

Data set [2] in a line: Elimination half life in Sprague-Dawley rat at 5 mg/kg, po. In kind it is ADME, organism-based. On the set-up: dose 5 mg/kg, route oral. The conditions noted are these: in vivo. A digest of the protocol:
(§1)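 Male Sprague-Dawley rats dosed orally at 5 mg/kg. Measured Cmax with time to Cmax, elimination half-life and oral bioavailability (F).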

In data set [3] the test system is Rattus norvegicus. Description: Antidiabetic activity in Sprague-Dawley rat assessed as increase of glucose disposal at 1 mg/kg, po relative to control. In kind it is functional. A digest of the protocol:
(§2)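 Normal Sprague-Dawley rats given a single oral dose (1 or 10 mg/kg) against vehicle controls. Urinary glucose excretion and urine volume were measured and expressed as fold over vehicle. Data are means ± SEM, compared to vehicle by one-way ANOVA with Dunnett's post hoc test.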

A short description of data set [4]: Cmax in Sprague-Dawley rat at 5 mg/kg, po after 0.38 hrs. In kind it is ADME, organism-based. Also on record: dose 5 mg/kg, route oral. The conditions noted are these: in vivo. A digest of the protocol: as §1
Data set [5] has as its system Rattus norvegicus. Description: Antidiabetic activity in Sprague-Dawley rat assessed as increase of urine volume at 10 mg/kg, po relative to control. It is filed as functional. A digest of the protocol: as §2
The subject of data set [6] is Rattus norvegicus. Description: Antidiabetic activity in Sprague-Dawley rat assessed as increase of urine volume at 1 mg/kg, po relative to control. It is filed as functional. A digest of the protocol: as §2
Data set [7] concerns Rattus norvegicus. Description: Antidiabetic activity in Sprague-Dawley rat assessed as increase of glucose disposal at 10 mg/kg, po relative to control. In kind it is functional. The gist of the method: as §2
A short description of data set [8]: Oral bioavailability in Sprague-Dawley rat at 5 mg/kg. It is filed as ADME, organism-based. Particulars: in vivo. A digest of the protocol:
as §1

Data set [9] concerns Rattus norvegicus. Description: Antidiabetic activity in Sprague-Dawley rat assessed as increase of urinary glucose excretion at 10 mg/kg, po relative to control. In kind it is functional, Urine. The gist of the method: (§3)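 Normal Sprague-Dawley rats received a single oral dose of 1 or 10 mg/kg. Urinary glucose excretion was measured and expressed as fold elevation in glucose disposal over vehicle-treated controls. Values are means ± SEM, compared with vehicle by one-way ANOVA with Dunnett's post hoc test. Urine volume was also recorded.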

The test system of data set [10] is Rattus norvegicus. Description: Antidiabetic activity in Sprague-Dawley rat assessed as increase of urinary glucose excretion at 1 mg/kg, po relative to control. In kind it is functional, Urine. The gist of the method: as §3

The source of these data is ChEMBL document CHEMBL1671843, “Synthesis and SAR of Thiazolylmethylphenyl Glucoside as Novel C-Aryl Glucoside SGLT2 Inhibitors” (ACS Med Chem Lett, 2011).

Consider `OC[C@H]1O[C@@H](c2ccc(Cl)c(Cc3ncc(-c4ccccc4)s3)c2)[C@H](O)[C@@H](O)[C@@H]1O`, for which the concentration for half-maximal inhibition (IC50) (commonly the concentration needed to halve the response being measured) in [1] came to 13.3 nM.

On to `CCCCOc1cnc(Cc2cc([C@@H]3O[C@H](CO)[C@@H](O)[C@H](O)[C@H]3O)ccc2Cl)s1`, for which, in data set [1], the IC50 was 19.6 nM.

For the molecule `OC[C@H]1O[C@@H](c2ccc(Cl)c(Cc3ncc(-c4ccsc4)s3)c2)[C@H](O)[C@@H](O)[C@@H]1O`, the half-life (usually the time in which the quantity being followed falls by half) in data set [2] was 2.51 h. Moreover, the half-maximal inhibitory concentration (IC50) in data set [1] worked out at 0.772 nM. Moreover, the “fold change (FC)” value is on record as 160 in the data set on Rattus norvegicus [3], 4.2 with Rattus norvegicus [5], 2.5 in the data set on Rattus norvegicus [6] and 730 in the data set with Rattus norvegicus [7]. The Cmax (as a rule, the maximum level reached in the sampled fluid or tissue) in data set [4] amounted to 1540 ng/mL. For the same molecule, the bioavailability (commonly dose-corrected exposure relative to a reference, in per cent) in data set [8] worked out at 15%.

Take `OC[C@H]1O[C@@H](c2ccc(Cl)c(Cc3ncc(-c4ccoc4)s3)c2)[C@H](O)[C@@H](O)[C@@H]1O`: the IC50 in [1] stood at 1.57 nM.

Take `OC[C@H]1O[C@@H](c2ccc(Cl)c(Cc3ncc(-c4nccs4)s3)c2)[C@H](O)[C@@H](O)[C@@H]1O`: the IC50 in data set [1] was found to be 3.13 nM.

`O=C(O)c1cnc(Cc2cc([C@@H]3O[C@H](CO)[C@@H](O)[C@H](O)[C@H]3O)ccc2Cl)s1`: the concentration for half-maximal inhibition (IC50) in [1] is above 10000 nM.

For the molecule `OC[C@H]1O[C@@H](c2ccc(Cl)c(Cc3ncc(-c4cccs4)s3)c2)[C@H](O)[C@@H](O)[C@@H]1O`, the IC50 in data set [1] was 1.14 nM.

Regarding `OC[C@H]1O[C@@H](c2ccc(F)c(Cc3ncc(-c4ccsc4)s3)c2)[C@H](O)[C@@H](O)[C@@H]1O`, the concentration for half-maximal inhibition (IC50) in data set [1] turned out to be 7.36 nM.

On to `CCOc1ccc(Cc2cc([C@@H]3O[C@H](CO)[C@@H](O)[C@H](O)[C@H]3O)ccc2Cl)cc1` [DAPAGLIFLOZIN], for which the “fold change (FC)” value with Rattus norvegicus [6] is listed as 5.7. The same molecule registered a bioavailability in data set [8] of 88%.

Regarding `OC[C@H]1O[C@@H](c2ccc(C(F)(F)F)c(Cc3ncc(-c4ccsc4)s3)c2)[C@H](O)[C@@H](O)[C@@H]1O`, in data set [1], the 50% inhibitory concentration (IC50) was 14.6 nM.

Regarding `CCCCCCCc1cnc(Cc2cc([C@@H]3O[C@H](CO)[C@@H](O)[C@H](O)[C@H]3O)ccc2Cl)s1`, in data set [1], the half-maximal inhibitory concentration (IC50) was found to be 12.4 nM.

As to `OC[C@H]1O[C@@H](c2ccc(Cl)c(Cc3ncc(-c4ccc(-c5ccccc5)cc4)s3)c2)[C@H](O)[C@@H](O)[C@@H]1O`, the half-inhibitory concentration (IC50) in data set [1] is 9.31 nM.

For the molecule `OC[C@H]1O[C@@H](c2ccc(Cl)c(Cc3cnc(-c4ccsc4)s3)c2)[C@H](O)[C@@H](O)[C@@H]1O`, in data set [1], the IC50 was 1.11 nM.

As to `OC[C@H]1O[C@@H](c2ccc(Br)c(Cc3ncc(-c4ccsc4)s3)c2)[C@H](O)[C@@H](O)[C@@H]1O`, the IC50 in data set [1] was determined as 6.36 nM.

Turning to `N#Cc1ccc([C@@H]2O[C@H](CO)[C@@H](O)[C@H](O)[C@H]2O)cc1Cc1ncc(-c2ccsc2)s1`, the IC50 in [1] was 140 nM.

For the molecule `OC[C@H]1O[C@@H](c2ccc(Cl)c(Cc3ncc(-c4ccco4)s3)c2)[C@H](O)[C@@H](O)[C@@H]1O`, the half-inhibitory concentration (IC50) in [1] came out at 0.72 nM. The “fold change (FC)” value is 3.7 in the data set with Rattus norvegicus [5], 700 in the data set with Rattus norvegicus [9] and 230 with Rattus norvegicus [10]. In [8], this molecule gave a bioavailability of 20.6%.
